Compound activity: PubChem BioAssay, several laboratories
PMI act – phosphomannose isomerase (human) activation | AID 1214 | purified human PMI, coupled resazurin fluorescence, 20 min; hits give high values; 1 = vehicle control, 0 substrate-free wells | P34949 | activation factor at 20 µM | 0.005% of 190,000 active;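 active means activation factor of 2 or more at 20 µM, relative to plate controls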
Target sequence (P34949 whole entry, looked up): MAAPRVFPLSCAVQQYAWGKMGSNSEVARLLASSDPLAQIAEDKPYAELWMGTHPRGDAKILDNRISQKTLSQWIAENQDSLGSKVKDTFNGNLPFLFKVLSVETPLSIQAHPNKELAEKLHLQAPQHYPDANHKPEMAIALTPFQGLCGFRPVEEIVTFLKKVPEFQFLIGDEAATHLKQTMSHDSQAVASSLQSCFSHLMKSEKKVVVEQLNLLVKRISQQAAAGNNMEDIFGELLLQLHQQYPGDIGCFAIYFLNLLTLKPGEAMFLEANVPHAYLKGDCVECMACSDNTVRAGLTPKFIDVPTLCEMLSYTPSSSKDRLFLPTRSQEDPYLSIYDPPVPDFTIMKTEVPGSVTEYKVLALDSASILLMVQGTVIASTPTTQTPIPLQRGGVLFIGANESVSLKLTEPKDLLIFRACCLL
p47phox inh – blocks human p47phox regulatory protein of NADPH oxidases; P14598; p47phox/p22phox peptide binding, fluorescence polarization, 2 h; inhibition, % at 24.7 µM; 0.53% of 220,000 active; AID 1274;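 active means inhibition above about 30%, limit read from the data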;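 further: 0% = p47phox with labelled peptide and 100% = labelled peptide alone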
Diaphorase act – activates diaphorase or chemically reduces, flagging diaphorase assay artifacts; Diaphorase/resazurin coupled assay, resorufin fluorescence, 16 min; hits give high values; 1 = vehicle wells, 0 = NADH-free wells; activation factor at 20 µM; 0.005% of 190,000 active; AID 1229;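 active means diaphorase activity raised at least twofold by the compound at 20 µM; inactive means activation factor below 2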
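Test system: Clostridium kluyveri diaphorase, purified enzyme. Buffer or medium: 50 mM HEPES pH 7.4 buffer plus MgCl2 and Tween 20. Also added: 0.114 mM NADH and 0.1 mM resazurin, final amounts. Dosing: compound 20 µM once, DMSO 1%. Schedule: 16 min enzyme reaction, ambient temperature. Detection: fluorescence of resorufin, 544 nm excitation, 590 nm emission.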
PMI act hi M6P – PMI (human) activation, high substrate. coupled PMI enzyme assay, resazurin fluorescence, 20 min; hits give high values; 1 = untreated enzyme, 0 = substrate-free blank. activation factor at 20 µM. 0.34% of 190,000 active. AID 1216;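 active means activation factor of 2 or more at 20 µM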
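test system = human PMI in coupled enzyme assay | medium = HEPES-buffered pH 7.4 with magnesium and detergent | also added = 1.0 mM mannose-6-phosphate substrate with 0.22 mM NADP+ | compound = 20 µM single dose | times = 20 min incubation at room temperature | measured by = resorufin fluorescence (Ex 544/Em 590 nm) from resazurin via diaphorase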
DTT redox prof – compounds producing H2O2 with reducing agent – biochemical, NIH compound library profiling, artefact control for MLSCN library redox annotation, primary screen | activation, % at 10 µM | 0.03% of 200,000 active | DTT-dependent redox cycling H2O2, phenol red/HRP absorbance; 100% = 100 µM peroxide control, 0% = buffer;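 active means activation of at least 50% relative to the plate's high and low controls in the primary single-dose screen; inactive means activation below 50%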;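 further: compound incubated with DTT at 0.8 mM final as the reducing agent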
Efa HMGR inh – blocks class II HMG-CoA reductase of Enterococcus faecalis | purified E. faecalis HMGR, NADPH absorbance 340 nm kinetic | inhibition, % at 10 µM | 0.41% of 190,000 active | AID 1066;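 active means inhibition above a set limit, the median over all tested compounds plus 3 SD, cut at about 9.5% in these data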;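 further: enzyme runs in reverse so mevalonate oxidation gives rising NADPH absorbance; 0% = complete reaction with DMSO and 100% = background rate lacking mevalonate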
Numbers without * were called inactive; . = no result given; + = active, no number; ! = not confirmed by another sample. The list is not random: actives were taken first. Their share in the collection is about 1.2%.

SMILES	PMI act	p47phox inh	Diaphorase act	PMI act hi M6P	DTT redox prof	Efa HMGR inh
CC1(C)CC(=O)N(Cc2ccccc2)C(=O)C1	1	-6	1	1.1	0	-2
Cn1c(=O)c2c(ncn2CC(=O)OCC(=O)Nc2ccccc2)n(C)c1=O	1	-1	0.9	1.1	0	10*
COc1cc(CNC(C)c2ccccc2)cc(Cl)c1OCC(=O)Nc1ccccc1 (stereo not given)	1	-20	0.9	1	-1	1
CCOc1ccc(-c2[nH]ncc2Oc2ccccc2OC)c(O)c1	0.9	-5	0.7	0.9	0	2
CCc1ccc(NC(=O)CC2C(=O)Nc3c2c(=O)n(C)c(=O)n3C)cc1 (stereo not given)	1	-2	1	1	1	12*
Cc1ccccc1-n1c(SCC(=O)Nc2ccccc2)nc2nc3c(cc2c1=O)CCCC3	0.9	-15	0.8	1	2	13*
CCc1cccc2c(C(=O)C(F)(F)F)cn(CC(=O)N3CCOCC3)c12	0.9	1	0.9	0.9	-1	-4
CCCCN(C)C1=CC2=CC(=C(C#N)C#N)CCC2CC1 (stereo not given)	0.7	3	0.7	0.5	0	-1
CCOC(=O)C1=C2NC(=O)c3ccccc3N2C(=O)C1	1.6	-8	0.9	2*	0	-6
CCOc1ccc(-n2c(SCC(=O)Nc3ccccc3CC)nc3n[nH]c(C)c3c2=N)cc1	1	-2	1	1	0	4
O=C(OCC(=O)N1CCc2ccccc2C1)c1cccnc1Cl	1	-2	0.9	0.9	0	-2
O=C(/C=C/c1ccccc1)NCCCNC(=O)/C=C/c1ccccc1	1.2	8	1	1	-1	-9
CCN1C(c2ccccc2)=C(c2ccccc2)S/C1=C/C=C1\SC(=S)N(C)C1=O	0.7	42*	0.8	0.5	2	0
CCOc1ccc(C(=O)N/N=C/c2c(C)[nH]c(=O)[nH]c2=O)cc1	.	-3	.	.	.	.
Cc1ccc(C(=O)Nc2cccnc2)cc1S(=O)(=O)N1CCCCC1	1	-2	0.7	1	-1	-1
O=C(C1=C[C@@H]2[C@H]3C(=O)N(c4ccccc4Cl)C(=O)[C@H]3[C@@H](C(=O)c3ccc(Cl)cc3)N2C=C1)c1ccccc1	1.3	-15	0.7	1.1	0	-3
CN(C)c1cccc2c(S(=O)(=O)N3CCOCC3)cccc12	1	59*	0.8	1.1	-1	0
Cn1ccnc1C(O)c1ccccc1 (stereo not given)	0.9	1	0.8	0.8	0	0
Nc1ccccc1NC1CCCCC1	0.4	15	0.2	0.3	-1	-8
CCN1C(=O)/C(=C/N2CCc3ccccc3C2)SC1=S	.	-20	.	.	.	.
Cn1c(OCc2ccc3c(c2)OCO3)nc2c1c(=O)n(Cc1ccc(Cl)c(Cl)c1)c(=O)n2C	1	55*	0.9	0.9	1	-1
O=C(O)c1ccc(N/N=C/c2cn(Cc3ccccc3F)c3ccccc23)cc1	.	-22	.	.	.	.
CCOC(=O)/C=C/C(=O)N1CCN(C(=O)/C=C/C(=O)OCC)CC1	.	-1	.	.	.	.
COc1ccc(-c2cn[nH]c2-c2ccc(OCc3ccc([N+](=O)[O-])cc3)cc2O)cc1	1	35*	0.9	1.1	0	-2
CCOC(=O)c1c(C)nc2c(c1-c1cc(OC)ccc1OC)C(=O)CC(C)(C)C2	.	-1	.	.	.	.
SMILES	PMI act	p47phox inh	Diaphorase act	PMI act hi M6P	DTT redox prof	Efa HMGR inh
O=C(Cc1ccccc1)Nc1cccc(N2C(=O)C=CC2=O)c1	1.5	12	0.8	2.1*	0	-4
O=c1[nH]c(-c2ccc(Cl)cc2)cs1	0.9	-2	0.9	0.9	4	-10
Cn1nc(C(=O)OCC(=O)Nc2ccc3ccccc3c2)c2ccccc2c1=O	0.8	-11	0.9	0.8	0	1
COc1ccc(CCNC(=O)c2cn3ccc(C)cc3n2)cc1OC	1	9	0.9	0.9	-1	-3
O=C(CNC(=O)c1ccccc1Cl)OC1CCOC1=O (stereo not given)	1.1	-23	1	1.1	-1	0
Cn1cnnc1Sc1ccc(C(=O)OCC(=O)NC2CC2)cc1[N+](=O)[O-]	1.2	0	1.1	1.1	0	15*
C=C1c2ccccc2NC(=O)N1c1ccc(C)cc1	1.7	-8	1	2.1*	0	-4
COc1ccc(Cl)cc1NC(=O)CN(c1ccccc1)S(=O)(=O)N(C)C	0.8	-16	0.7	0.9	2	17*
CSc1nnc(C)c(=O)n1COC(=O)COc1ccc(Cl)cc1	1.1	4	0.8	1	0	-3
Cc1ccc(N2C(=O)[C@@H]3[C@H](C2=O)C2CCCN2[C@@H]3C(=O)c2ccccc2)cc1 (stereo not given in full)	1.5	-29	1	2*	-1	4
CCN(CC)C1=CC2=CC(=C(C#N)C#N)CCC2CC1 (stereo not given)	0.7	62*	0.7	0.5	0	-7
O=C(CN1CCN(CCN2C(=O)c3cccc4cccc(c34)C2=O)CC1)c1ccc(Cl)cc1	1.7	-9	1	2.6*	0	1
Cc1cccc(-n2c(O)cnc2Nc2nc(C)cc(C)n2)c1	1	40*	1	1	0	-4
CCCc1cc(=O)n2[nH]cnc2n1	1	32*	0.9	1	2	-1
CCOc1ccc2noc3c2c1C(=O)c1ccccc1-3	0.7	44*	0.7	0.8	-5	-3
COc1ccccc1NC(=O)COc1ccc(/C=N/NC(=O)CSCc2cc(C)cc(C)c2)cc1	1	34*	0.9	1.1	0	-10
Cc1ccc(S(=O)(=O)Cn2nnnc2C(c2ccc(F)cc2)N2CCCCC2)cc1 (stereo not given)	0.9	0	0.7	0.9	3	0
COC(=O)c1ccc(C(=O)OC)c(NC(=O)C(C)(C)C)c1	1	-9	0.9	1	0	-4
COc1ccc2nc(C)cc(SCC(=O)N/N=C/c3c(OC)ccc4ccccc34)c2c1	0.9	42*	1	1	0	-1
